15 molecules from ChEMBL document CHEMBL1143268 (Bioorg Med Chem Lett, 2009) can be followed below.

The subject of series [1] is Vaccinia virus. The experiment in a line: Antiviral activity against Vaccinia virus infected in human foreskin fibroblasts by plaque assay. The format is functional, organism-based. As to conditions: Orthopoxvirus vaccinia.
The test system of another series is Liver. In words: (§1) Metabolic stability in rat liver homogenate. It counts as ADME, tissue-based. As to conditions: tissue homogenate.
For series [2], the system named is Cowpox virus. The experiment in a line: Antiviral activity against Cowpox virus infected in human foreskin fibroblasts by plaque assay. The format is functional, organism-based.
Series [3] is described as follows: Solubility in water. The format is physicochemical.
In a further series the test system is Intestine. In words: (§2) Metabolic stability in rat intestinal homogenate. The format is ADME, tissue-based. As to conditions: tissue homogenate.
Series [4] is described as follows: Permeability from apical to basolateral side in human Caco-2 cells after 21 days. It counts as ADME, cell-based. As to conditions: read-out: permeability. A digest of the protocol:
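Caco-2 monolayers were used 21 days post-seeding. Basolateral aliquots were taken at set intervals and replaced with HEPES buffer pH 7.4. Monolayer integrity was checked by transepithelial resistance.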
(Passage across Caco-2 layers is used to estimate intestinal permeability.)

The test system of the next series is Caco-2. The experiment in a line: Permeability from apical to basolateral side in human Caco-2 cells after 21 days relative to vidarabine. As to conditions: caco-2, 504 h. The format is ADME, cell-based. A digest of the protocol:
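Caco-2 monolayers were used 21 days post-seeding, with integrity checked by transepithelial resistance. Basolateral aliquots were taken at set intervals and replaced with HEPES buffer pH 7.4.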

The nature of series [5]: as §1. The format is ADME, tissue-based. As to conditions: liver homogenate.
The test system of a further series is Plasma. The format is ADME, cell-free. As to conditions: rat.
The subject of a further series is HFF. In words: (§3) Cytotoxicity against HFF. The format is cell-based. As to conditions: human, hff. A digest of the protocol:
(§4)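 Cytotoxicity scored visually in uninfected human foreskin fibroblasts, reported as the 50% inhibitory concentration.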

Series [6] has as its system HeLa. The experiment in a line: Cellular uptake in human HeLa cells after 45 mins. As to conditions: 0.75 h. The format is ADME, cell-based. A digest of the protocol: (§5)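 Direct uptake measured over 45 min and expressed as nmol/mg, in HeLa cells stably expressing hPEPT1 and in parental HeLa controls. Valacyclovir served as the positive control for hPEPT1 carrier-mediated uptake. Values are means ± SD of three experiments.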

Series [7] has as its system HeLa. In words: Cellular uptake in human HeLa cells expressing human PEPT1 transporter after 45 mins. The format is ADME, cell-based. As to conditions: 0.75 h. Summed up: as §5
Series [8] can be described thus: Oral bioavailability in human. The format is ADME, organism-based. As to conditions: in vivo.
Series [9] relates to Cowpox virus. The experiment in a line: Antiviral activity against Cowpox virus infected in HFF by plaque assay in presence of deoxy-coformycin. It counts as functional, organism-based.
Series [10] is described as follows: Cytotoxicity against HFF in presence of deoxy-coformycin. It counts as cell-based. As to conditions: human, HFF cells. Summed up: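 Cytotoxicity was scored visually in uninfected HFF cells, with 1 μM deoxycoformycin present, and reported as the 50% inhibitory concentration.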
Series [11] can be described thus: as §3. It counts as cell-based. As to conditions: human, HFF cells. A digest of the protocol: as §4
Series [12] in a line: as §2. It counts as ADME, tissue-based, Intestine. As to conditions: intestinal homogenate.
Series [13] deals with Vaccinia virus. The experiment in a line: Antiviral activity against Vaccinia virus infected in HFF by plaque assay in presence of deoxy-coformycin. It counts as functional, organism-based. As to conditions: Orthopoxvirus vaccinia.

SMILES strings stand for the structures. In brackets after ≈: the same amount, converted by molar mass.

For orientation: EC50 means the concentration at which the effect is half-maximal. In general, solubility refers to how much of the substance goes into solution per volume. Read a high solubility as much dissolved substance. Regarding `CC(C)C[C@@H](N)C(=O)OC[C@H]1O[C@@H](n2cnc3c(N)ncnc32)[C@@H](O)[C@@H]1O`, the EC50 with Vaccinia virus [1] came out at 3 µM; in the series on Cowpox virus [2], 2.5 µM. Further, the results for the t1/2 with Liver and in the series on Intestine were 3.6 min and 2.4 min, respectively. The molecule further showed a solubility in [3] greater than 10 mg/mL.

Usually half-life stands for the time needed for the level to fall by half in the phase considered. A high value points to slow decline. `Nc1ncnc2c1ncn2[C@@H]1O[C@H](COC(=O)[C@@H](N)Cc2ccccc2)[C@@H](O)[C@@H]1O`: the figures for the concentration giving a half-maximal response (EC50) with Vaccinia virus [1] and in the series on Cowpox virus [2] were 1.8 µM and 3.5 µM, respectively. In series [4], the Papp A→B stood at 6.68 nm/s. Also, in the series on Caco-2, the “fold change (FC)” value was found to be 8.05. The same molecule had a half-life in series [5] of 1.02 min. This molecule also came in with a solubility in series [3] greater than 10 mg/mL. The t1/2 in the series on Intestine worked out at 16.2 min.

For `CC[C@H](C)[C@@H](N)C(=O)OC[C@H]1O[C@@H](n2cnc3c(N)ncnc32)[C@@H](O)[C@@H]1O`, the EC50 is 2.9 µM with Vaccinia virus [1] and 3.5 µM in the series on Cowpox virus [2]. Besides, the figures for the t1/2 with Liver, in the series on Plasma and with Intestine were 18.6 min, 96.6 min and 474 min, respectively. The molecule further displayed a solubility in [3] greater than 10 mg/mL.

A word on the CC50: it is the concentration giving 50% cytotoxicity. As to `CC(C)[C@@H](N)C(=O)OC[C@H]1O[C@@H](n2cnc3c(N)ncnc32)[C@@H](O)[C@@H]1O`, the EC50 with Vaccinia virus [1] is 4.1 µM; in the series with Cowpox virus [2], 8 µM. For the same molecule, the Papp A→B in [4] was 6.01 nm/s. In addition, the “fold change (FC)” value with Caco-2 came to 7.2. The t1/2 in the series with Liver is 27.6 min; with Plasma, 615.6 min; in the series on Intestine, “Stable”. This molecule yielded a solubility in series [3] greater than 10 mg/mL. The molecule also gave a CC50 in the series on HFF greater than 100 µM.

Turning to `Nc1ncnc2c1ncn2[C@@H]1O[C@H](COC(=O)[C@H](N)Cc2ccccc2)[C@@H](O)[C@@H]1O`, the half-maximal effective concentration (EC50) worked out at 2.3 µM with Vaccinia virus [1] and 4 µM in the series with Cowpox virus [2]. Moreover, the t1/2 in the series on Liver was 6 min; in the series on Intestine, 35.4 min. This molecule returned a solubility in [3] greater than 10 mg/mL. The same molecule registered a CC50 in the series on HFF greater than 100 µM.

With `CC(C)C[C@H](N)C(=O)OC[C@H]1O[C@@H](n2cnc3c(N)ncnc32)[C@@H](O)[C@@H]1O`, the EC50 in the series on Vaccinia virus [1] was found to be 3.3 µM; in the series with Cowpox virus [2], 3 µM. In addition, the results for the t1/2 in the series with Liver and in the series on Intestine were 3 min and 1.8 min, respectively. In addition, the solubility in [3] was greater than 10 mg/mL. Further, the CC50 with HFF was greater than 100 µM.

As to `Nc1ncnc2c1ncn2[C@@H]1O[C@H](COC(=O)[C@H](N)CC(=O)O)[C@@H](O)[C@@H]1O`, the EC50 in the series with Vaccinia virus [1] is 2.5 µM; in the series on Cowpox virus [2] it was 4 µM. Besides, the solubility in series [3] was greater than 10 mg/mL. The CC50 in the series on HFF is greater than 100 µM.

For the molecule `Nc1ncnc2c1ncn2[C@@H]1O[C@H](COC(=O)C[C@@H](N)C(=O)O)[C@@H](O)[C@@H]1O`, the EC50 in the series with Vaccinia virus [1] worked out at 3.5 µM; in the series with Cowpox virus [2], 25 µM. Further, in [3], the solubility was greater than 10 mg/mL. This molecule also returned a CC50 with HFF greater than 100 µM.

For the molecule `COC(=O)[C@H](NP(=O)(OC[C@H]1O[C@@H](n2cnc3c(N)ncnc32)[C@@H](O)[C@@H]1O)Oc1ccccc1)C(C)C` (some centres not stated), the t1/2 in the series with Liver is 355 min; in the series with Plasma, 21 min; in the series on Intestine, 1099 min. In series [3], this molecule gave a solubility greater than 10 mg/mL.

As to `CC(C)[C@H](N)C(=O)OC[C@H]1O[C@@H](n2cnc3c(N)ncnc32)[C@@H](O)[C@@H]1O`, the results for the Drug uptake with HeLa [6] and in the series with HeLa [7] were 3.9 nmol/mg and 80.3 nmol/mg, respectively. The EC50 turned out to be 4.8 µM with Vaccinia virus [1] and 4 µM with Cowpox virus [2]. Besides, the figures for the t1/2 in the series on Liver, in the series with Plasma and with Intestine were 1.8 min, 7.8 min and 18 min, respectively. Besides, the solubility in series [3] is greater than 10 mg/mL.

Take `CC[C@H](C)[C@H](N)C(=O)OC[C@H]1O[C@@H](n2cnc3c(N)ncnc32)[C@@H](O)[C@@H]1O`: the Drug uptake in the series on HeLa [6] turned out to be 7.5 nmol/mg; in the series with HeLa [7], 202 nmol/mg. Further, the EC50 came out at 4.5 µM with Vaccinia virus [1] and 2.5 µM in the series with Cowpox virus [2]. Further, in series [4], the Papp A→B amounted to 10.3 nm/s. For the same molecule, in the series on Caco-2, the “fold change (FC)” value is 12.4. The results for the t1/2 with Liver, in the series with Plasma and in the series with Intestine were 3.6 min, 215 min and 34.8 min, respectively. Further, in [3], the solubility is greater than 10 mg/mL. In the series with HFF, this molecule registered a CC50 greater than 100 µM.

For `COC(=O)[C@@H](NP(=O)(OC[C@H]1O[C@@H](n2cnc3c(N)ncnc32)[C@@H](O)[C@@H]1O)Oc1ccccc1)C(C)C` (some centres not stated), the t1/2 result was “Stable” with Liver, 18 min in the series on Plasma and “Stable” in the series with Intestine. Besides, the solubility in [3] is greater than 10 mg/mL.

As a reminder, the bioavailability is the share of a dose that reaches the circulation, judged against a reference dose that is usually intravenous. Low values mean poor availability, high ones good availability. The molecule `Nc1ccn(C[C@@H](CO)OCP(=O)(O)O)c(=O)n1.O.O` [CIDOFOVIR] returned a bioavailability in series [8] of 2%.

As for `CC(C)[C@H](N)C(=O)OCCOCn1cnc2c(=O)[nH]c(N)nc21` [VALACYCLOVIR], the Drug uptake with HeLa [6] is listed as 11.6 nmol/mg; in the series on HeLa [7], 221 nmol/mg.

As for `Nc1ncnc2c1ncn2[C@@H]1O[C@H](CO)[C@@H](O)[C@@H]1O` [VIDARABINE], the concentration for a half-maximal effect (EC50) with Vaccinia virus [1] was 6.2 µM; with Cowpox virus [2], 12.6 µM; in the series on Cowpox virus [9], 1.4 µM; with Vaccinia virus [13], 1 µM. Further, in series [4], the Papp A→B was determined as 0.83 nm/s. Besides, the half-life in [5] was 15 min; in series [12], 3 min. The same molecule came in with a solubility in series [3] of 0.47 mg/mL (≈ 1.76 mM). Moreover, the CC50 in series [10] is 90 µM; in series [11] it was greater than 100 µM.
